Measured values: paper PMC11596327 (Chemistry (Weinheim an der Bergstrasse, Germany), 2023)

Legend:
C7 = target: T1, C7 (Homo sapiens, UniProt P55210); experiment: Differential scanning fluorimetry; assay type: binding; conditions: DICA-saturated C7 plus Ac-DEVD-CMK
T1 sequence (P55210 24-198 limits assumed): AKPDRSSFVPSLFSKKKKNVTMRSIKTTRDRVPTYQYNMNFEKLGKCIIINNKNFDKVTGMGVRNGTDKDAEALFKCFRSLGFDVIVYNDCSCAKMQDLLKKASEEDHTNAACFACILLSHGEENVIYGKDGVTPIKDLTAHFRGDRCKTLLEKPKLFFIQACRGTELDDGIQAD
T1 sequence (P55210 207-303 limits assumed): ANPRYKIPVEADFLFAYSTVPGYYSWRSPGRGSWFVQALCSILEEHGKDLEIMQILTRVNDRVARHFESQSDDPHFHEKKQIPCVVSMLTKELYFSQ

Caspase-7 wt = target: T2, Caspase-7 wt (Homo sapiens, UniProt P55210); experiment: Fluorometric steady-state kinetics assay; assay type: biochemical; conditions: C7 pre-saturated with DICA (DICA-C7)
T2 sequence (P55210 24-198 limits assumed): T1 sequence (P55210 24-198 limits assumed)
T2 sequence (P55210 207-303 limits assumed): T1 sequence (P55210 207-303 limits assumed)
Procedure, shortened: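 Fluorometric steady-state kinetic assays on wild-type C7 and wild-type C3. Both IC50 and Ki were derived. Ki came from fitting a non-competitive inhibitor equation. Values are reported with confidence intervals at the 95% level.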

C7 wt = target: T3, C7 wt (Homo sapiens, UniProt P55210); experiment: Fluorometric stopped-flow pre-steady state kinetics assay; assay type: biochemical; conditions: with increasing concentrations of inhibitor
T3 sequence (P55210 24-198 limits assumed): T1 sequence (P55210 24-198 limits assumed)
T3 sequence (P55210 207-303 limits assumed): T1 sequence (P55210 207-303 limits assumed)
Procedure, shortened: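 Fluorescence stopped-flow on wild-type caspase-7. Progress curves were recorded with test compound at 6 to 500 uM or with DMSO alone, and a covalent allosteric inhibitor served as the assay-development control. Each curve was fitted individually to a pre-steady-state burst equation plus linear steady-state rate to give burst amplitude and k_burst. SE comes from a 95% confidence interval.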

O=C(COc1ccc(Cl)cc1Cl)NCCS [DICA, 2-(2,4-Dichlorophenoxy)-N-(2-mercaptoethyl)-acetamide, reference compound] was tested, and the “formation of physical enzyme-substrate-inhibitor (ESI) complex” value (C7) was “able to physically bind substrate and DICA simultaneously”, the “turnover of Ac-DEVD-AFC substrate” value (Caspase-7 wt) was “no turnover” and the burst amplitude (C7 wt) was “decrease”. The “burst phase rate constant (kburst)” value (C7 wt) was “no change”.
